Columns and labels:
Assay type in all cases: in vivo
[1] = test system: formalin-induced nociception in mice; assay: Formalin test; conditions: formalin 15 min after i.g. administration; RJ-III 0.10 mg/kg, aspirin 200 mg/kg
Outline: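 Fasted ICR mice, n = 10 per group, were dosed i.g. with free or SLN-formulated test compound (0.10 mg/kg), aspirin (200 mg/kg) or saline. Then 25 μL of 2.5% formalin was injected s.c. into the left hind paw at 15 or 45 min post-dose, in separate experiments. Licking/biting time (s) was scored at 0–5 min (phase I) and 15–30 min (phase II).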

[2] = test system: hot-plate nociception in mice; assay: Hot plate test; conditions: RJ-III 0.2 mg/kg, aspirin 300 mg/kg
Outline: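 Baseline latency (paw lick or jump) on a 53 ± 0.5°C plate was taken three times, 15 min apart. Mice under 5 s or over 30 s were excluded. Fasted ICR mice (n = 10) then received free or SLN-formulated test compound (0.20 mg/kg), aspirin or saline, all i.g. Latency was re-measured at 15 and 45 min, with a 30 s cutoff.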

[3] = test system: acetic acid-induced writhing in mice; assay: Acetic acid writhing test; conditions: i.g.; RJ-III 0.10 mg/kg, aspirin 200 mg/kg
Outline: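 Fasted ICR mice (18–22 g, both sexes), n = 10 per group, received free or SLN-formulated test compound (0.10 mg/kg), aspirin (200 mg/kg) or 0.9% saline, all i.g. Then 0.8% acetic acid (10 mL/kg, i.p.) was injected at 15 or 45 min post-dose, in two separate experiments. Abdominal contortions and hind-paw extensions were counted for 30 min.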

CC(=O)Oc1ccccc1C(=O)O [aspirin]
phase I response (licking time) vs normal saline [1]: no effects
phase II response (licking time) vs normal saline [1]: suppressed behavioral responses
latency time compared to pretreatment ([2]; 15 min after i.g. administration): increased the latency time
antinociception relative to pretreatment ([2]; 45 min after i.g. administration): no significant analgesic effect
change in number of writhes between 15 and 45 min [3]: statistically increases
